This is a sample that favours compounds with a hit; in the whole collection about 2.2% have one here.
MLLE-PAM2 inh: inhibitors of PABP1 MLLE–PAM2 peptide binding, primary screen, biochemical, fluorescence polarization, FITC-PAM2, GST-MLLE; Polyadenylate-binding protein 1 (Homo sapiens), P11940; inhibition, % at 20 µM; actives 0.36% (n = 360,000); in the data active = inhibition above about 35%, passing the limit was not always enough
eIF4H FP inh: human eIF4H binding inhibitors, primary screen, translation initiation inhibitor project, biochemical, uHTS, fluorescence polarization | Eukaryotic translation initiation factor 4H (Homo sapiens), Q15056 | eIF4H fluorescence polarization binding assay | inhibition, % at 35 µM | actives 0.94% (n = 290,000) | AID 2012, 2009;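 note: calls also rest on retests at 20 µM and on dose response follow-up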
VIM-2 inhibitor: VIM-2 metallo-beta-lactamase inhibitors, primary screen, biochemical, epi-absorbance readout, Pseudomonas aeruginosa enzyme. purified VIM-2, nitrocefin hydrolysis, epi-absorbance fluorescence. inhibition, % at 5.6 µM. actives 0.89% (n = 290,000);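 active = inhibition above the mean of all tested compounds plus 3 SD, cutoff set per screening run, cut at about 7.5% in these data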;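 note: red hydrolysis product quenches plate fluorescence so inhibitors raise well fluorescence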
IMP-1 inh: IMP-1 metallo-beta-lactamase inhibitors, primary screen, biochemical, epi-absorbance readout, Pseudomonas aeruginosa enzyme; purified IMP-1, nitrocefin hydrolysis, epi-absorbance fluorescence; inhibition, % at 5.6 µM; actives 0.45% (n = 290,000);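 active = inhibition above the mean plus 3 SD of all compounds in the same screening run, cut at about 4.5% in these data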
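Material – recombinant IMP-1 enzyme, purified · Amount – IMP-1 0.2 nM before substrate addition · Medium – HEPES buffer pH 7.1 with ZnSO4 and Brij 35 · Timing – 25 °C, 15 min preincubation, 25 min reaction · Measured by – plate fluorescence quenching by hydrolysis product, ex 480/em 530 nm · Read-out – percent enzyme inhibition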
PABP FP inh: PABP poly(A) RNA binding inhibitors, primary screen, biochemical, fluorescence polarization, uHTS. Polyadenylate-binding protein 1 (Homo sapiens), P11940. actives 1% (n = 290,000). calls only at 35 µM. AID 2014, 2009;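 note: calls also rest on retests at 20 µM and on dose response follow-up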
Each line names hits and unclear results; the compound was inactive in the other large screens. Unless noted, the rule behind the calls is not given here.

COC(=O)CSc1nc2ccccc2c(=O)n1C	none
COc1ccc2c(c1OC)c(=O)n1c3ccc(OC(C)C(=O)NCCCN4CCOCC4)cc3c3ccnc2c31 (stereo not drawn)	VIM-2 inhibitor 11.4
Cc1ccc(C)c(Nc2ncccc2C(=O)NCc2cccs2)c1	eIF4H FP inh inconclusive, PABP FP inh active
Cc1cc(SCc2ccc(Cl)c(Cl)c2)nc(=O)[nH]1	none
COc1ccc(NC2CCCN(C(=O)c3ccccc3N3CCOCC3)C2)cc1OC (stereo not drawn)	none
COC(=O)c1ccccc1NC(=O)CCS(=O)(=O)c1ccc(Br)cc1	eIF4H FP inh 85.9, IMP-1 inh 34.9
O=C(/C=C/c1ccccc1)NC(=S)Nc1ccccc1O	none
CC(C)(C)NC(=O)C1CCN(S(=O)(=O)c2cccc(C(F)(F)F)c2)CC1	none
COc1ccc([N+](=O)[O-])cc1NC(=O)CCS(=O)(=O)c1ccc(Br)cc1	eIF4H FP inh 96.0
N#CC(=C=[N-])c1nc2ccccc2nc1-[n+]1cccc(NC(=O)c2cccs2)c1	eIF4H FP inh 54, PABP FP inh active
O=C(c1cccc(NC2=NC3CS(=O)(=O)CC3S2)c1)N1CCN(c2ncccn2)CC1 (stereo not drawn)	none
COCCn1c(C)cc(/C=C2\NC(=S)N(C)C2=O)c1C	PABP FP inh active
Cc1ncsc1CCSc1nc2ccccc2c(=O)n1C	VIM-2 inhibitor 21
CC(C)CC(=O)N1CC(C)N(C(=O)CC(C)C)CC1C (stereo not drawn)	none (no result: MLLE-PAM2 inh)
CCN1/C(=C/c2cccc[n+]2C)Sc2ccc(OC)cc21	none
CCC(c1nnc(SCC(=O)Nc2cc(Cl)ccc2C#N)n1C1CCCCC1)N(C)C (stereo not drawn)	none
O=c1c2cc(N3CCOCC3)ccc2[nH]c(=S)n1Cc1ccc(Cl)cc1	none
CN(C)/C=C1/C=C(c2ccccc2)OC1=O	none
O=C(NNS(=O)(=O)c1ccc([N+](=O)[O-])cc1)c1ccccc1	none (no result: eIF4H FP inh, VIM-2 inhibitor, IMP-1 inh, PABP FP inh)
O=C(NC(Cc1ccccc1)C(=O)O)/C(=C\c1ccccc1F)NC(=O)c1ccccc1 (stereo not drawn)	none
C=CCOC(=O)C(C#N)c1nc2ccccc2nc1N1CCN(Cc2ccc3c(c2)OCO3)CC1 (stereo not drawn)	eIF4H FP inh 69, PABP FP inh active
CC(=O)Nc1ccc(NC(=O)CC2Nc3cccc4cccc(c34)NC2=O)cc1 (stereo not drawn)	eIF4H FP inh 106, PABP FP inh active
COc1ccc(CCNC(=O)c2ccc3nc(-c4ccco4)c(-c4ccco4)nc3c2)cc1OC	MLLE-PAM2 inh 38, eIF4H FP inh 106, PABP FP inh active
CCN(c1ccccc1)S(=O)(=O)c1cccc(C(=O)NCC(c2cccs2)N2CCOCC2)c1 (stereo not drawn)	none (no result: eIF4H FP inh, VIM-2 inhibitor, IMP-1 inh, PABP FP inh)
Cc1c(C(=O)N/N=C/c2ccc(-c3ccccc3[N+](=O)[O-])o2)sc(N)c1C#N	eIF4H FP inh 73, PABP FP inh active
N#C/C(=C\c1ccc(-c2ccccc2[N+](=O)[O-])o1)C(=O)N1CCOCC1	eIF4H FP inh 61
O=C(COC(=O)c1ccc(Cl)c(S(=O)(=O)N2CCCCCC2)c1)NCc1ccccc1	none (no result: eIF4H FP inh, VIM-2 inhibitor, IMP-1 inh, PABP FP inh)
COc1ccc(C)cc1S(=O)(=O)N(CC(=O)Nc1cc([N+](=O)[O-])ccc1C)c1ccc(C)c(C)c1	eIF4H FP inh active, PABP FP inh active
Cc1cccc(-n2nnnc2SCC(=O)c2cc(C)n(Cc3ccco3)c2C)c1	eIF4H FP inh 58
Oc1ccc(Br)cc1C=Nc1cccn2cc(-c3ccccc3)nc12	MLLE-PAM2 inh 40
CSc1ccc(/C=N/S(=O)(=O)c2ccccc2)cc1	none
O=C(NCc1ccc(C(F)(F)F)cc1)C1CC(c2ccccc2[N+](=O)[O-])=NO1 (stereo not drawn)	none
Cc1ccc(O)c(NC(=S)NC(=O)/C=C/c2ccccc2)c1	MLLE-PAM2 inh 41
COc1ccc(NC(=O)c2sc3nc(Cc4ccccc4)cc(C(F)(F)F)c3c2N)cc1OC	none
CCOc1cc(C2C3=C(CCCC3=O)N(CC(=O)O)C3=C2C(=O)CCC3)ccc1OC	MLLE-PAM2 inh 60
Cc1ccc(NC(=O)COC(=O)CSC(=S)N2CCOCC2)cc1	eIF4H FP inh active, PABP FP inh active
Cn1nc(C(F)(F)F)cc1-c1ccc(/C=C(\C#N)C(=O)c2ccccc2)s1	PABP FP inh active
CCOC(=O)C(=CNc1ccc(-c2ccco2)c(Cl)c1)C(=O)OCC	IMP-1 inh 6.4
Cc1cc(Cl)cc2c(N=Nc3ccccc3C(=O)O)c(O)[nH]c12	none
Cc1cc(C)c(S(=O)(=O)/N=C2\C=C(Nc3ccc(C(=O)O)cc3)C(=O)c3ccccc32)c(C)c1	eIF4H FP inh 60, PABP FP inh active
Oc1ccc(/C=N/N2CCCCC2)c(O)c1O	none
